Source: PubChem BioAssay
CDK5 p35 inh: blocks human CDK5/p35 kinase activity; Q00535+Q15078; Recombinant CDK5/p35, ADP-Glo luminescence, 60 min; inhibition, % at 10 µM; hit rate 0.01% among 330,000; AID 488839;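 active = highest replicate inhibition of at least 50% and at least 75% of replicates reaching 50%; inconclusive = only one of the two criteria met; inactive = both criteria failed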;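 note: plate controls were DMSO neutral control for no effect and GW8510 at 10 µM for full effect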
Target sequence (Q00535 whole entry, looked up): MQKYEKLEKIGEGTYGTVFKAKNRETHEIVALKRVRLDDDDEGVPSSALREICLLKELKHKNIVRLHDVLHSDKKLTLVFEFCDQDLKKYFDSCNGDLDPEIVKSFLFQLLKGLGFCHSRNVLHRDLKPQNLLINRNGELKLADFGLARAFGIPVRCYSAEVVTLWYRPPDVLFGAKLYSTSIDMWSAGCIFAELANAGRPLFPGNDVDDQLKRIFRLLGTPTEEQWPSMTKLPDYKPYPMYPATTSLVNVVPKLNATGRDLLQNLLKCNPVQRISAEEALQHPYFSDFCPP
Target sequence (Q15078 whole entry, looked up): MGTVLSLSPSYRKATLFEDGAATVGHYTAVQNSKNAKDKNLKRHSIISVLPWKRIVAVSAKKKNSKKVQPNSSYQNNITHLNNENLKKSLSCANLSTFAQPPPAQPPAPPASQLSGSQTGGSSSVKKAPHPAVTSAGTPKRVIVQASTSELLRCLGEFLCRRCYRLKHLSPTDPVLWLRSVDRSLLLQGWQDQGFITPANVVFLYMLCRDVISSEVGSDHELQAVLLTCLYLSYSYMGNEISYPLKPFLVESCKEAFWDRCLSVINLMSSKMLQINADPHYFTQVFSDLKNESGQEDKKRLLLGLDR
HIV Env fusion: HIV envelope-mediated fusion inhibition; HeLa-JRFL Env/CEM21 cell fusion, luciferase; inhibition, % at 12.3 µM; hit rate 1.1% among 360,000; AID 651610;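 active = mean replicate inhibition score of at least 50 and every replicate individually at or above 50; inconclusive = only one of the two criteria met; inactive = mean below 50 and not all replicates reaching 50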;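 note: 0% = plate neutral controls and 100% = maraviroc near 300 nM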
INS-1E GSIS act: primary screen for activators of insulin secretion dependent on glucose, INS-1E cells, GLuc reporter luminescence | activation, % at 16.6 µM | hit rate 0.61% among 370,000 | INS-1E GLuc reporter insulin secretion, 2-3 h;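 active = lowest replicate activation of at least 40%, so every replicate reaches that level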;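 note: 0% = median of neutral control wells and 100% = median of IBMX positive control wells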
STK33 inh: inhibitors of human STK33 kinase. purified STK33, MBP phosphorylation, ADP-Glo luminescence. inhibition, % at 10 µM. hit rate 0.073% among 320,000. AID 2661;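 active = inhibition at or above 25%, using the most active replicate where run in duplicate; inactive = inhibition below 25%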
GSK3 alpha inh: inhibitors of human GSK-3 alpha kinase | P49840 | hit rate 0.1% among 320,000 | ADP-Glo luminescence, 60 min | inhibition, % at 10 µM;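 active = more than half of replicates show inhibition above 20%; inconclusive = some but at most half of replicates above 20% inhibition; inactive = no replicate shows inhibition above 20%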;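 note: GST-tagged GSK-3 alpha with peptide substrate and 25 µM ATP; 0% = DMSO neutral wells and 100% = GW8510 positive control wells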
GSK3B inh: inhibitors of human GSK3beta kinase. hit rate 0.038% among 300,000. GST-GSK3beta kinase, ADP-Glo luminescence, 60 min; active compounds read low. P49841. activity score (negative = inhibition), % at 10 µM. AID 2097;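 active = more than half of replicate wells score below -50%, meaning over 50% inhibition versus plate controls; inconclusive = some replicates but at most half score below -50%; inactive = no replicate scores below -50%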;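 note: 0% = median DMSO wells and -100% = median GW8510 positive control wells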
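Assay system: GST-fused GSK3beta enzyme, cell-free / Medium: Tris pH 7.5 buffer with MgCl2, DTT, BSA, heparin / Also added: peptide substrate plus 25 µM ATP (final) / Compound: 10 µM single point / Timing: kinase reaction with compound 60 min at room temperature / Detection: ADP-Glo luminescence / Benchmarks: DMSO neutral wells and GW8510 at 20 µM as positive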
Active calls of the source: *; ? = inconclusive; / = not tested or not shown; [ ] = dose if it differs, or a comment. Rows were chosen to be rich in hits. Some 1.4% of all compounds tested hit in one or more screens of this group.

SMILES	CDK5 p35 inh	HIV Env fusion	INS-1E GSIS act	STK33 inh	GSK3 alpha inh	GSK3B inh
CCCCCCCCNCCS(=O)(=O)NCCCCCCCC	-1	/	682*	/	/	/
COc1ccc2c3c([nH]c2c1)[C@@H](CO)NCC31CCN(C(=O)C2CCCC2)CC1	/	/	-9	/	/	/
COc1cc2cc(C[C@H](C)O)oc(=O)c2cc1OC	0	-11	19	0	0	/
Cc1sc2ncnc(N/N=C/c3cccc(O)c3)c2c1C	/	18	-9	28*	6	-2
OC(c1cccc(OCc2ccccc2)c1)c1nnc(-c2ccccc2)o1 (configuration not stated)	0	73*	/	-1	0	-3
Cc1cc(C(=O)N2CCCC(C(=O)c3ccc(Cl)cc3C)C2)no1 (configuration not stated)	0	61*	-36	0	1	0
Cc1nc2c(-c3ccc(F)cc3)c(C)nn2c(C)c1CCC(=O)N1CCN(c2ccccc2)CC1	-2	37	-7	-1	-3	-3
Cc1ccc(CN(C)C[C@@H]2OCc3cn(nn3)CCCC(=O)N([C@H](C)CO)C[C@H]2C)cc1	/	9[16.7 µM]	2	/	/	/
CCOC(=O)CC1(C)N(S(=O)(=O)c2ccc(C)cc2)c2ccccc2N1S(=O)(=O)c1ccc(C)cc1	/	11	/	/	/	/
Cc1cc(C)nc(N2CCC(C(=O)Nc3ccc(Oc4ccccc4)cc3)CC2)n1	1	-22	/	-1	-2	1
C[C@@H]1CN([C@H](C)CO)C(=O)c2cccc(NS(=O)(=O)c3ccc(F)cc3)c2O[C@H]1CN(C)Cc1ccc(C(F)(F)F)cc1	/	39[16.7 µM]	-11	/	/	/
CO[C@@H]1CN(C)C(=O)c2ccc(NC(=O)c3cnccn3)cc2OC[C@@H](C)N(C)C[C@@H]1C	/	/	3	/	/	/
O=C(C1CCCCC1)N1CC2(C1)[C@@H](c1ccccc1)[C@@H](CO)N2Cc1nccs1	/	/	-12	/	/	/
O=S(=O)(c1ccccc1)N1CCC(O)(CSc2ccc(Cl)cc2)CC1	/	61*	/	-2	/	0
COc1ccc(CCCCCCOCc2ccccc2)cc1	1	-27	-7	-1	-1	/
COC(=O)c1nn(-c2ccccc2)c(=O)cc1Oc1ccc(Cl)cc1	0	122*	/	-1	1	-2
C=CCN=C1CCCc2c1[nH]c1ccc(C)cc21	-6	62*	15	/	0	-4
CO[C@H]1CN(C)C(=O)c2ccc(NC(=O)C3CC3)cc2OC[C@@H](C)N(C(=O)c2cnccn2)C[C@@H]1C	/	/	12	/	/	/
Cc1cc(C(F)F)n2ncc(C(=O)NCc3ccccc3)c2n1	0	-47	/	1	-3	-2
OC(c1ccccc1)(c1nc(-c2cccc(C(F)(F)F)c2)cs1)C(F)(F)F (configuration not stated)	/	10	106*	/	/	/
Cc1ccc(Nc2nc(NCC3CCCO3)nc(N)c2[N+](=O)[O-])cc1 (configuration not stated)	1	-48	81*	-1	3	-4
COc1ccccc1CCn1cnc(-c2cccc(F)c2)c1CC(C)C	/	-11	141*	/	/	/
Cc1noc(C)c1S(=O)(=O)N(C)C[C@@H]1OCCCC[C@H](C)Oc2ccc(NC(=O)Nc3ccc(C(F)(F)F)cc3)cc2C(=O)N([C@H](C)CO)C[C@H]1C	/	70*[16.7 µM]	-15	/	/	/
COc1ccc(C)cc1NC(=O)c1cnc2scc(C)n2c1=O	1	?	2	/	/	/
Cc1ccc(S(=O)(=O)Nc2ccc3c(c2)CC(=O)N([C@@H](C)CO)C[C@H](C)[C@H](CN(C)C(=O)NC(C)C)O3)cc1	/	/	36	/	/	/
SMILES	CDK5 p35 inh	HIV Env fusion	INS-1E GSIS act	STK33 inh	GSK3 alpha inh	GSK3B inh
CCC[C@@H]1C[C@@]1(CCC)[C@@H](NP(=O)(c1ccccc1)c1ccccc1)c1ccc(C(=O)OC)cc1	/	96*	/	0	-1	0
CC(C)C(=O)N[C@H]1CCC2C3CC=C4C[C@@H](O)CC[C@]4(C)C3CC[C@@]21C (some centres not stated)	0	6	19	1	-3	/
COc1ccc(S(=O)(=O)Nc2ccc3c(c2)CC(=O)N([C@@H](C)CO)C[C@@H](C)[C@@H](CN(C)Cc2ccncc2)O3)cc1	/	/	-2	/	/	/
Cc1ccc(C(=O)N/C(=C/c2ccc(Cl)cc2)C(=O)N2CCOCC2)cc1	2	1	51*	5	-2	-2
Cc1cc(OCCCN2CCC(C(O)(c3ccccc3)c3ccccc3)CC2)ccc1Br	/	0	477*	/	/	/
C/C(=N\NC(=O)c1cc2ccccc2cc1O)c1ccccn1	1	59*	-9	8	0	-3
COc1ccc(Nc2nc(OC)nc(N3CCOCC3)n2)cc1	1	-11	11	0	-1	2
O=C(C[C@H]1CC[C@@H]2[C@H](COC[C@@H](O)CN2S(=O)(=O)c2cccc(Cl)c2)O1)NC1CCCC1	/	/	4	/	/	/
COc1ccc(S(=O)(=O)N(C)C[C@@H]2Oc3ccc(NC(=O)Cn4cnnn4)cc3CC(=O)N([C@H](C)CO)C[C@@H]2C)cc1	/	90*[16.7 µM]	-1	/	/	/
COc1ccc(/C=C/C(=O)NC(=S)NN2CCCCC2c2cccnc2)cc1OC (configuration not stated)	0	7	70*	1	-1	3
N#Cc1c(N)nc(SCc2ccccn2)c(C#N)c1-c1cccs1	2	56*	-16	1	1	-4
O=C(Nc1ccccc1)c1ccc(CN2CCc3ccccc3C2)cc1	-1	61*	-36	-3	-2	-2
O=C(C[C@@H]1CC[C@H]2[C@@H](COC[C@@H](O)CN2C(=O)Nc2ccc(C(F)(F)F)cc2)O1)NCC1CCCCC1	/	/	-40	/	/	/
O=C1N[C@H](Cc2ccccc2)COCc2cnnn2CC[C@@H]1Cc1cccc(F)c1	/	/	23	/	/	/
CC(C)(C)n1nnnc1C(c1ccc(F)cc1)N(Cc1ccc(F)cc1)Cc1ccco1 (configuration not stated)	/	124*	/	0	1	1
COc1ccc(C(=O)Nc2ccc(OC)c(OC)c2)cc1	-1	-93	8	1	-1	4
CCOc1ccc2ccccc2c1/C=N/n1cncn1	0	-101	-1	-1	3	-1
Cc1cc(C(=O)NC2CCCc3c2cnn3-c2ccc(C(C)(C)C)cc2)nn1C (configuration not stated)	1	82*	-23	0	-2	2
